# Screening data (PubChem)
# TAAR1 ag: agonists of human TAAR1; Q96RJ0; activation, % at 3 µM; 360,000 tested, 0.99% active; CHO RD-HGA16 TAAR1, Fluo-8 calcium fluorescence; vehicle wells 0%, saturating PEA agonist 100%;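 active = activation above the mean activation of all test compounds in the run plus 3 SD, cut at about 38% in these data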
#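 test system = CHO RD-HGA16 cells carrying human TAAR1 plus Gα16 | schedule = 17-24 h seeding, 75 min 37 °C dye, 30 min RT | compound dosing = 3 µM single concentration | control set = DMSO and PEA EC100 | replicates = n 1 | signal = Fluo-8 fluorescence, 5 s baseline then 140 s kinetic read | measure = percent activation vs PEA EC100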
# TAAR1 antag: antagonists of human TAAR1 | Q96RJ0 | CHO RD-HGA16 TAAR1, Fluo-8 calcium fluorescence, antagonist | inhibition, % at 3 µM | 360,000 tested, 1.5% active;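 active = inhibition above a per-plate cutoff, the mean inhibition of test compounds on that plate plus 3 SD, cut at about 49% in these data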;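 note: 0% = DMSO plus EC80 beta-PEA response and 100% = DMSO alone without agonist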
#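 Test system: hTAAR1-expressing CHO RD-HGA16 cells, Gα16-coupled; Probe or stimulus: EC80 β-phenethylamine stimulus; Compound dosing: single nominal final test compound concentration of 3 µM; Timing: 140 s kinetic read after compound, 140 s after agonist; Signal: Fluo-8 calcium-sensitive fluorescence; Measure: % inhibition of agonist calcium response; Controls: DMSO and EC80 PEA controls.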
# CHO parental Ca: counter-screen: ATP calcium response change in parental CHO cells | parental CHO-K1, ATP-induced calcium, Fluo-8 fluorescence | 330,000 tested, 0.63% active | inhibition, % at 5.6 µM;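 active = inhibition above that plate's mean sample inhibition plus 3 SD, cut at about 26% in these data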;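 note: 0% = ATP-challenged DMSO wells and 100% = DMSO wells without ATP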
#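 Assay system – parental CHO cells · Reagent – ATP stimulus · Detection – intracellular calcium via Fluo-8 no-wash fluorescent dye · Evaluation – percent inhibition of ATP-evoked calcium rise, normalized to controls · Controls – ATP wells versus no-ATP DMSO wells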
# GPR7 antag: antagonists of human GPR7 (neuropeptides B/W receptor 1); P48145; GPR7-expressing cells, fluorescence antagonist assay; inhibition, % at 4.4 µM; 290,000 tested, 1.1% active; AID 1861; in the data active = inhibition above about 16%, passing the limit was not always enough;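 note: cells stimulated with the agonist NPW; 0% = agonist with vehicle and 100% = vehicle without agonist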
# OX1R antag-1: antagonists of human orexin 1 receptor (OX1R). O43613. OX1R-expressing cells, FRET antagonist read-out. inhibition, % at 6.6 µM. 330,000 tested, 1.8% active; in the data active = inhibition mostly above about 38%, no sharp cut-off; inactive = mostly below about 40%;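 note: 0% = agonist challenge alone and 100% = reference antagonist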
# Target sequence (O43613 whole entry, looked up): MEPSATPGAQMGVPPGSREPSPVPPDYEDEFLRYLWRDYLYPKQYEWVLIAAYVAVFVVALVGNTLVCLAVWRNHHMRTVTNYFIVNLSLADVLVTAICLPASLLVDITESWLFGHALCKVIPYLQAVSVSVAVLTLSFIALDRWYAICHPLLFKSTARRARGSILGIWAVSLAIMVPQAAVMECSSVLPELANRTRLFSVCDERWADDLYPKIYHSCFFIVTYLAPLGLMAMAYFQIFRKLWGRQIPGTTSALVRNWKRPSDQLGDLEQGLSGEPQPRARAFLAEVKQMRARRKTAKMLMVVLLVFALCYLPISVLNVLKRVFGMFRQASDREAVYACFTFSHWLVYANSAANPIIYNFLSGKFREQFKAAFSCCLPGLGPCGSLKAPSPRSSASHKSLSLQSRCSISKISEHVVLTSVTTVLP
# OX1R antag-2: antagonists of human orexin 1 receptor; O43613; CHO/OX1R cells, Fluo-8 calcium fluorescence, orexin A; inhibition, % at 5 µM; 330,000 tested, 0.43% active;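 active = inhibition above its plate's threshold, mean inhibition of all tested compounds on the plate plus 3 SD, cut at about 37% in these data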;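 note: 0% = orexin A challenge wells and 100% = SB-334867-A antagonist wells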
# * marks the source's active call; other numbers are inactive results; nt = no result given; ! = not confirmed by another sample. Most compounds without a hit are left out; they make up all but 4.5% or so of the library.
SMILES,TAAR1 ag,TAAR1 antag,CHO parental Ca,GPR7 antag,OX1R antag-1,OX1R antag-2
Cc1cc(NC(=O)COC(=O)CCNS(=O)(=O)c2cccc(C(F)(F)F)c2)no1,5,4,-20,0,9,-18
CCn1cnc2cc(NCc3ccc(N(C)C)cc3)ccc21,2,-31,-13,-10,17,-13
Cc1cccc(C)c1-n1nnnc1C1(C)CCC(=O)N1Cc1cccc(C(F)(F)F)c1 (configuration not stated),2,2,nt,nt,nt,nt
COC(=O)CSc1nc(-c2ccccc2)nc2ccc(F)cc12,9,-8,-20,-5,17,-33
FC(F)(F)c1nc(N2CCCC2)ncc1-c1nnnn1-c1ccccc1,8,17,40*,7,25,23
Cc1cn2c(N)c(/C=C3\C=Nc4ccccc43)c(=O)nc2s1,5,-1,-9,9,45*,-11
NC(=O)CC1NC(=O)c2cc([N+](=O)[O-])cc(I)c2OCCC(C(N)=O)NC(=O)[C@@H]2CCCN2C1=O (some centres not stated),0,1,-11,-7,61*,-15
Cc1cc(=O)oc2cc(NC(=O)c3c(Cl)cnn3C)ccc12,5,-15,-6,-3,61*,-13
C=CC[C@H](CC(=O)N(CCO)Cc1ccccc1)C(=O)NC[C@@H](OC(=O)[C@@H](CC=C)Cc1ccc(F)cc1)c1ccccc1,11,56*,-14,nt,7,10
CCNC(=S)N/N=C/c1ccc(OCC(=O)Nc2ccc(OC)cc2)c(OC)c1,17,51*,-3,3,6,-2
C/C(CC(=O)Nc1cc(C)ccn1)=N\NC(=O)c1cccc(C)c1O,4,11,-17,-8,17,-7
COc1ccc2[nH]c3c(N4CC(C)OC(C)C4)ncnc3c2c1 (configuration not stated),4,9,-10,-14,14,-16
O=c1c2ccccc2nc2c3ccccc3c(NCCO)nn12,2,24,-9,-12,50*,-19
CCCc1cc(=O)oc2cc(C)cc(OCC(=O)N3C[C@H]4C[C@@H](C3)c3cccc(=O)n3C4)c12,1,5,nt,nt,nt,nt
Cc1ccc(NC(=O)CSc2nnc(N)s2)cc1S(=O)(=O)N1CCOCC1,5,-4,8,nt,10,-3
CC(=O)NC(c1cc(Cl)c2ccccc2c1O)C(C)C (configuration not stated),7,-3,-8,nt,40*,0
O=C(Nc1ccc(Cl)cc1)C1C2CCC3C(CCC21)C3(Cl)Cl (configuration not stated),4,56*,nt,1,nt,nt
CC(C)(C)c1cc(CNC(=O)C2CCC(=O)N(Cc3ccccc3F)C2)[nH]n1 (configuration not stated),1,-1,nt,nt,nt,nt
Clc1ccc(N=c2ssnc2Cl)cc1,46*,18,10,-13,41,23
O=C(COCc1ccccc1)N[C@@H]1c2ccccc2CC[C@H]1OCc1ccccc1,2,14,-20,nt,15,-30
Cc1ccc(S(=O)(=O)Cc2ccc(C(=O)N3CCN(c4cccc(C)c4C)CC3)o2)cc1,-2,-6,-1,6,8,-33
CC(C)Oc1ccc(S(=O)(=O)N2CCOCC2)cc1NC(=O)CSC(=S)N1CCCC1,-1,-22,nt,nt,nt,nt
COc1ccc(N2CCN(C(=O)CSc3nnc(COc4cccc5cccnc45)o3)CC2)cc1,3,10,-19,-10,3,-27
COc1ccc2cc3cc(C(=O)NCCCN4CCC(C)CC4)oc3nc2c1,nt,nt,-4,-13,46*,-19
CCCn1c(=O)[nH]c(=O)c2c1nc(-c1cc([N+](=O)[O-])ccc1Cl)n2CCOC,7,-24,-21,-8,41*,-24
SMILES,TAAR1 ag,TAAR1 antag,CHO parental Ca,GPR7 antag,OX1R antag-1,OX1R antag-2
CCC(=O)OC1(C(C)=O)CCC2C3CCC4=CC(=O)CCC4(C)C3CCC21C (configuration not stated),3,13,nt,nt,nt,nt
NC1=C(c2ccccc2)C(=O)NC1=O,-1,-1,-15,25,40*,-15
CCN(CC)c1ccc(CNc2ccc3c(c2)ncn3CC)cc1,6,-6,46*,-19,-9,0
COc1cccc(N=Nc2c(=O)[nH]n3c(C)cc(C)nc23)c1,0,-19,-7,12,64*,-13
COc1ccc(C2CC(=O)C(c3ccc([N+](=O)[O-])cc3)=CN2Cc2ccccc2)cc1 (configuration not stated),6,13,nt,nt,nt,nt
CCCC(=O)OC[C@H]1CN(C2CCCC2)S(=O)(=O)c2c(Oc3ccc(F)cc3OC)cccc2O1,1,-10,nt,nt,nt,nt
OC[C@@H]1CN(Cc2ccc3c(c2)OCO3)C[C@H](n2cnc3c(N4CCN(c5ccccc5)CC4)ncnc32)O1,12,55*,nt,nt,nt,nt
O=C(COC(=O)/C=C/c1ccccc1)Nc1nnc(-c2ccccc2)o1,-1,3,5,nt,21,-3
COc1ccc(CN2CCC[C@]3(N[C@H](c4ccc(C(F)(F)F)cc4)[C@@H]4C(=O)N(C)C(=O)[C@@H]43)C2=O)cc1,-2,-18,nt,nt,nt,nt
Cc1ccc(Nc2c(-c3ccccn3)nc3ccc(C)cn23)cc1,2,4,36*,1,27,-26
C/C(N)=C(/C#N)C(=O)CSc1nnc(SCc2ccc(Cl)cc2)s1,4,52*!,25,-3,70,9
COc1cccc(CNc2cccc3cccnc23)c1O,10,6,13,-7,54*,-17
COc1ccc2cc(CN(CC3CCCO3)S(=O)(=O)c3ccccc3)c(=O)[nH]c2c1 (configuration not stated),19,3,-12,-5,12,-9
CC1COCC(C)N1C1=C(Cl)C(=O)c2ccccc2C1=O (configuration not stated),41*,-24,nt,nt,nt,nt
O=C1c2cccc3cccc(c23)C(=O)N1CCCn1ccnc1,3,-8,-3,nt,55*,6
CCCc1nc2sc3ccccc3c(=O)c2c(=O)n1Cc1ccc(OC)cc1,2,-25,-15,-9,8,-26
CCOC(=O)[C@]12CCCC=C1N(CCC1=CCCCC1)C(=O)[C@H](CC(=O)NCc1cccc(C(F)(F)F)c1)C2,-1,-15,nt,nt,nt,nt
CC1(c2nc3ccccc3[nH]2)CCC(=O)N1C1CC1 (configuration not stated),0,8,nt,nt,nt,nt
CN(C)c1ccc(-c2csc(C(O)c3cccc(Cl)c3)n2)cc1 (configuration not stated),52*,73*,nt,nt,nt,nt
COc1ccccc1OCCn1cc(C(=O)c2ccco2)c2ccccc21,10,45,-24,9,22,0
CC(=O)OCC(=O)C1(O)CCC2C3CC(F)C4=CC(=O)CCC4(C)C3C(O)CC21C (configuration not stated),5,-7,nt,nt,nt,nt
